Measured values taken from ChEMBL document CHEMBL4406874, “One-pot synthesis of novel tert-butyl-4-substituted phenyl-1H-1,2,3-triazolo piperazine/piperidine carboxylates, potential GPR119 agonists” (Bioorg Med Chem Lett, 2019).

The compounds below were run against T1, Glucose-dependent insulinotropic receptor (Homo sapiens, UniProt Q8TDV5) (assay: Agonist activity at recombinant human GPR119 expressed in HEK293 cells after 24 hrs by steady-glo luciferase assay).
T1 sequence (Q8TDV5 whole entry): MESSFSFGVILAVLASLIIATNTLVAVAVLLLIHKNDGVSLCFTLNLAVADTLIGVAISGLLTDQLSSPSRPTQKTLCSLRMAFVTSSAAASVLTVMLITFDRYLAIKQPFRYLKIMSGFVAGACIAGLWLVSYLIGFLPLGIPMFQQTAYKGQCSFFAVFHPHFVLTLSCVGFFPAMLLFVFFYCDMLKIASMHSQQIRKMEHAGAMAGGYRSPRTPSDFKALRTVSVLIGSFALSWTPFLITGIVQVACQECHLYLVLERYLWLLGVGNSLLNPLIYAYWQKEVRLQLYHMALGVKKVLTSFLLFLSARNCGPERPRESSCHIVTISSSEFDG
Type: cell-based
Summary of the method: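 HEK-293 cells stably carrying GPR119 plus a CRE-luciferase reporter, seeded at 10,000 cells/well and cultured 24 h before compound addition at 0.1 nM to 1mM. DMSO served as negative control and AR231453 as reference agonist. Luciferase signal was read after a further 24 h as a surrogate for cAMP elevation.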

Row | EC50 [nM] | Structure (SMILES)
1 | 4.21 | CC(C)(C)OC(=O)N1CCN(C(=O)c2cn(-c3ccc(C#N)cc3F)nn2)CC1
2 | 8.78 | CC(C)(C)OC(=O)N1CCN(C(=O)c2cn(-c3ccc(C(F)(F)F)cc3Cl)nn2)CC1
3 | 14 | CC(C)(C)OC(=O)N1CCC(OC(=O)c2cn(-c3ccc(S(C)(=O)=O)cc3F)nn2)CC1
4 | 7.12 | CC(C)(C)OC(=O)N1CCN(C(=O)c2cn(-c3nc4ccccc4s3)nn2)CC1
5 | 13.6 | CC(C)(C)OC(=O)N1CCN(C(=O)c2cn(-c3ccc(C(F)(F)F)cc3)nn2)CC1
6 | 11.1 | CC(C)(C)OC(=O)N1CCC(OC(=O)c2cn(-c3ccc(C(F)(F)F)cc3Cl)nn2)CC1
7 | 3.67 | CC(C)(C)OC(=O)N1CCC(OC(=O)c2cn(-c3ccc(S(C)(=O)=O)cc3)nn2)CC1
8 | 3.59 | CC(C)(C)OC(=O)N1CCC(OC(=O)c2cn(-c3ccc(C#N)cc3F)nn2)CC1

The remaining lines, values behind:

Row | Structure (SMILES) | EC50 [nM]
9 | CC(C)(C)OC(=O)N1CCN(C(=O)c2cn(-c3ccc(S(C)(=O)=O)cc3)nn2)CC1 | 3.12
10 | CC(C)(C)OC(=O)N1CCN(C(=O)c2cn(-c3ccc(Cl)c(C(F)(F)F)c3)nn2)CC1 | 12.3
11 | CC(C)(C)OC(=O)N1CCC(OC(=O)c2cn(-c3ccc(Cl)c(C(F)(F)F)c3)nn2)CC1 | 12.3
12 | CC(C)(C)OC(=O)N1CCN(C(=O)c2cn(-c3ccc(S(C)(=O)=O)cc3F)nn2)CC1 | 12.4
13 | CC(C)(C)OC(=O)N1CCC(OC(=O)c2cn(-c3nc4ccccc4s3)nn2)CC1 | 8.17
14 | CC(C)(C)OC(=O)N1CCC(OC(=O)c2cn(-c3ccc(C(F)(F)F)cc3)nn2)CC1 | 10.4
15 | CC(C)c1noc(C2CCN(c3ncnc(Nc4ccc(S(C)(=O)=O)cc4F)c3[N+](=O)[O-])CC2)n1 | 4.78
